Source: ChEMBL document CHEMBL1145892, “2-Substitution of adenine nucleotide analogues containing a bicyclo[3.1.0]hexane ring system locked in a northern conformation: enhanced potency as P2Y1 receptor antagonists” (J Med Chem, 2003)

Columns and labels:
P2Y purinoceptor 1 [1] = target: T1, P2Y purinoceptor 1 (Homo sapiens, UniProt P47900); assay: Antagonistic activity against P2Y purinoceptor 1; assay type: functional
In short: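 Human P2Y1 stably expressed in 1321N1 astrocytoma cells, labeled 18–24 h at 37 °C with 1.0 µCi [3H]myo-inositol in inositol-free DMEM. Inositol phosphate accumulation was stimulated by 30 nM 2MeSADP over 10 min at 37 °C with 10 mM LiCl. Total [3H]inositol phosphates were measured by anion exchange. IC50 came from a four-parameter logistic fit; ≥3 experiments, duplicate or triplicate.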

P2Y purinoceptor 1 [2] = target: T1, P2Y purinoceptor 1; assay: Inhibition of [3H]5 binding to P2Y purinoceptor 1 expressed in Sf9 cells
In short: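 Membranes were from Sf9 cells expressing human P2Y1 via recombinant baculovirus. They were incubated 30 min at 4 °C with [3H]5 (~20 nM or 10 nM as stated) across a wide analogue concentration range. Samples were filtered over glass-fiber with ice-cold 10 mM Tris pH 7.5/145 mM NaCl and counted by scintillation. Assays were triplicate, three experiments. Ki = IC50/(1+[L]/Kd), Kd 8 nM.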

T1 sequence (P47900 whole entry): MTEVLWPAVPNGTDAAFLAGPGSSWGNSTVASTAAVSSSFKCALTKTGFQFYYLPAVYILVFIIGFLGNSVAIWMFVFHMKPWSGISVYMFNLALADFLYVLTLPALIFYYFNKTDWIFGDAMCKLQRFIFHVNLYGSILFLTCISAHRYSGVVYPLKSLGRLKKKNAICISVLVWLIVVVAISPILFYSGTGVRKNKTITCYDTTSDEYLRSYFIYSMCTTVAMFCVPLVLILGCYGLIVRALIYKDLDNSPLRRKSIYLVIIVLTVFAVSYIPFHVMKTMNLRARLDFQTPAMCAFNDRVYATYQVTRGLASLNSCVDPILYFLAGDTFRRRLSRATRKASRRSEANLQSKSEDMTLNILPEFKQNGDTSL

| Structure (SMILES) | IC50 (P2Y purinoceptor 1 [1]) | Ki (P2Y purinoceptor 1 [2]) |
| --- | --- | --- |
| CCCC/C=C\c1nc(NC)c2ncn([C@H]3C[C@H](OP(=O)(O)O)[C@]4(COP(=O)(O)O)C[C@H]34)c2n1 | 2400 nM | 430 nM |
| CSc1nc(N)c2ncn([C@H]3C[C@H](OP(=O)(O)O)[C@]4(COP(=O)(O)O)C[C@H]34)c2n1 | 367 nM | 863 nM |
| CNc1ncnc2c1ncn2[C@H]1C[C@H](OP(=O)(O)O)[C@]2(COP(=O)(O)O)C[C@H]12 | 157 nM | 17.6 nM |
| CNc1nc(SC)nc2c1ncn2[C@H]1C[C@H](OP(=O)(O)O)[C@]2(COP(=O)(O)O)C[C@H]12 | 221 nM | 91 nM |
| CCCC/C=C/c1nc(NC)c2ncn([C@H]3C[C@H](OP(=O)(O)O)[C@]4(COP(=O)(O)O)C[C@H]34)c2n1 | 1870 nM | 330 nM |
| CNc1nc(F)nc2c1ncn2[C@H]1C[C@H](OP(=O)(O)O)[C@]2(COP(=O)(O)O)C[C@H]12 | 356 nM | 45 nM |
| CCCCCCc1nc(NC)c2ncn([C@H]3C[C@H](OP(=O)(O)O)[C@]4(COP(=O)(O)O)C[C@H]34)c2n1 | 452 nM | 80 nM |
| Nc1nc(I)nc2c1ncn2C1CC(OP(=O)(O)O)[C@]2(COP(=O)(O)O)C[C@H]12 (stereo partly specified) | 87 nM | 12.6 nM |
| CNc1nc([Se]C)nc2c1ncn2C1CC(OP(=O)(O)O)[C@]2(COP(=O)(O)O)C[C@H]12 (stereo partly specified) | 377 nM | 35 nM |

Compounds with a lower IC50 (P2Y purinoceptor 1 [1]), results first:

| IC50 (P2Y purinoceptor 1 [1]) | Ki (P2Y purinoceptor 1 [2]) | Structure (SMILES) |
| --- | --- | --- |
| 37 nM | 5.1 nM | CNc1nc(Br)nc2c1ncn2C1CC(OP(=O)(O)O)[C@]2(COP(=O)(O)O)C[C@H]12 (stereo partly specified) |
| 52 nM | 2.5 nM | CNc1nc(Cl)nc2c1ncn2[C@H]1C[C@H](OP(=O)(O)O)[C@]2(COP(=O)(O)O)C[C@H]12 |
| 49 nM | 3.6 nM | CNc1nc(C)nc2c1ncn2[C@H]1C[C@H](OP(=O)(O)O)[C@]2(COP(=O)(O)O)C[C@H]12 |
| 8.4 nM | 0.78 nM | CNc1nc(I)nc2c1ncn2[C@H]1C[C@H](OP(=O)(O)O)[C@]2(COP(=O)(O)O)C[C@H]12 |
